Measured values taken from ChEMBL document CHEMBL1147539, “Synthesis and biological evaluation of novel, selective, nonsteroidal glucocorticoid receptor antagonists” (Bioorg Med Chem Lett, 2004).
pIC50: −log10 of the molar value. Each block holds one compound with its values, some of them ahead of it.

Columns and labels:
Glucocorticoid receptor [1] = biological target: T1, Glucocorticoid receptor (Homo sapiens, UniProt P04150); assay: Displacement of [3H]dexamethasone from human Glucocorticoid receptor (GR); Value ranges from 1273-2947 nM
T1 sequence (P04150 whole entry): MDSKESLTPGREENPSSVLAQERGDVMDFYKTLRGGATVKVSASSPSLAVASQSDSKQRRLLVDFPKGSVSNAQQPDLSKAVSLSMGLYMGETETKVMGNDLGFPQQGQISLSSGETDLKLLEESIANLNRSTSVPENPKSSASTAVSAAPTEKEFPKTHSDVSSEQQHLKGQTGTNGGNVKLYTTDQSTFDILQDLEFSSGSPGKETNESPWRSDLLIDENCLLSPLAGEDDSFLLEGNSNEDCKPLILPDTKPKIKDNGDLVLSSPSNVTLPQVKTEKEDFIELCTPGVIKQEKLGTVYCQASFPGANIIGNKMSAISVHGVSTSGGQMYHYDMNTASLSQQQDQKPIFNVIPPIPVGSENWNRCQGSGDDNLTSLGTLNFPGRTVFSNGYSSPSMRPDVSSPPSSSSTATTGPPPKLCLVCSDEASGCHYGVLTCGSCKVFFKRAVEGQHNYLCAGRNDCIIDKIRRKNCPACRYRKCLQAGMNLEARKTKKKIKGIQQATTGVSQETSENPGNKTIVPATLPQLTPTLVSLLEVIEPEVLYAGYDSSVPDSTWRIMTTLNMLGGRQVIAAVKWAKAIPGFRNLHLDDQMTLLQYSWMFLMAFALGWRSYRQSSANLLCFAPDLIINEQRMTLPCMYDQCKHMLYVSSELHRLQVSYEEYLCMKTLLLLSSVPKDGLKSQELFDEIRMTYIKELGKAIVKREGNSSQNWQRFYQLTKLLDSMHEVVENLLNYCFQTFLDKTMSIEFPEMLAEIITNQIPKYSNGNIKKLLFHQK
Outline: (§1)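 Binding to human GR; IC50 reported as the geometric mean of two experiments (three for some values), each run in duplicate, with the range of the experiments given.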

Glucocorticoid receptor [2] = biological target: T1, Glucocorticoid receptor; assay: Effect on human Glucocorticoid receptor (GR) in a whole cell assay to measure functional cellular GR-antagonism (GRAF)
Glucocorticoid receptor [3] = biological target: T1, Glucocorticoid receptor
Glucocorticoid receptor [4] = biological target: T1, Glucocorticoid receptor; assay: Displacement of [3H]dexamethasone from human Glucocorticoid receptor (GR); Value ranges from 28-34 nM
Glucocorticoid receptor [5] = biological target: T1, Glucocorticoid receptor; remark: listed apart in the source
Glucocorticoid receptor [6] = biological target: T1, Glucocorticoid receptor; assay: Displacement of [3H]dexamethasone from human Glucocorticoid receptor (GR); Value ranges from 559-1423 nM; outline: as §1
Glucocorticoid receptor [7] = biological target: T1, Glucocorticoid receptor; assay: Effect on functional cellular GR-antagonism (GRAF) in human Glucocorticoid receptor (GR) expressing cells
Outline: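 Whole-cell functional GR antagonism measured in a genetically engineered mammalian cell line expressing GR; IC50 determined from 12-concentration compound curves.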

Glucocorticoid receptor [8] = biological target: T1, Glucocorticoid receptor; assay: Displacement of [3H]dexamethasone from human Glucocorticoid receptor (GR); Value ranges from 9-12 nM
Glucocorticoid receptor [9] = biological target: T1, Glucocorticoid receptor; remark: listed apart in the source
Glucocorticoid receptor [10] = biological target: T1, Glucocorticoid receptor; assay: Displacement of [3H]dexamethasone from human Glucocorticoid receptor (GR); Value ranges from 106-131 nM
Glucocorticoid receptor [11] = biological target: T1, Glucocorticoid receptor; assay: Displacement of [3H]dexamethasone from human Glucocorticoid receptor (GR); Value ranges from 26-67 nM; outline: as §1
Glucocorticoid receptor [12] = biological target: T1, Glucocorticoid receptor; assay: Displacement of [3H]dexamethasone from human Glucocorticoid receptor (GR); Value ranges from 150-220 nM; outline: as §1
Glucocorticoid receptor [13] = biological target: T1, Glucocorticoid receptor; assay: Displacement of [3H]dexamethasone from human Glucocorticoid receptor (GR); Value ranges from 681-974 nM; outline: as §1
Glucocorticoid receptor [14] = biological target: T1, Glucocorticoid receptor; assay: Displacement of [3H]dexamethasone from human Glucocorticoid receptor (GR); Value ranges from 39-94 nM
Glucocorticoid receptor [15] = biological target: T1, Glucocorticoid receptor; assay: Displacement of [3H]dexamethasone from human Glucocorticoid receptor (GR); Value ranges from 949-1169 nM; outline: as §1
Androgen receptor = biological target: T2, Androgen receptor (Homo sapiens, UniProt P10275); assay: Displacement of [3H]mibolerone from human Androgen receptor
T2 sequence (P10275 whole entry): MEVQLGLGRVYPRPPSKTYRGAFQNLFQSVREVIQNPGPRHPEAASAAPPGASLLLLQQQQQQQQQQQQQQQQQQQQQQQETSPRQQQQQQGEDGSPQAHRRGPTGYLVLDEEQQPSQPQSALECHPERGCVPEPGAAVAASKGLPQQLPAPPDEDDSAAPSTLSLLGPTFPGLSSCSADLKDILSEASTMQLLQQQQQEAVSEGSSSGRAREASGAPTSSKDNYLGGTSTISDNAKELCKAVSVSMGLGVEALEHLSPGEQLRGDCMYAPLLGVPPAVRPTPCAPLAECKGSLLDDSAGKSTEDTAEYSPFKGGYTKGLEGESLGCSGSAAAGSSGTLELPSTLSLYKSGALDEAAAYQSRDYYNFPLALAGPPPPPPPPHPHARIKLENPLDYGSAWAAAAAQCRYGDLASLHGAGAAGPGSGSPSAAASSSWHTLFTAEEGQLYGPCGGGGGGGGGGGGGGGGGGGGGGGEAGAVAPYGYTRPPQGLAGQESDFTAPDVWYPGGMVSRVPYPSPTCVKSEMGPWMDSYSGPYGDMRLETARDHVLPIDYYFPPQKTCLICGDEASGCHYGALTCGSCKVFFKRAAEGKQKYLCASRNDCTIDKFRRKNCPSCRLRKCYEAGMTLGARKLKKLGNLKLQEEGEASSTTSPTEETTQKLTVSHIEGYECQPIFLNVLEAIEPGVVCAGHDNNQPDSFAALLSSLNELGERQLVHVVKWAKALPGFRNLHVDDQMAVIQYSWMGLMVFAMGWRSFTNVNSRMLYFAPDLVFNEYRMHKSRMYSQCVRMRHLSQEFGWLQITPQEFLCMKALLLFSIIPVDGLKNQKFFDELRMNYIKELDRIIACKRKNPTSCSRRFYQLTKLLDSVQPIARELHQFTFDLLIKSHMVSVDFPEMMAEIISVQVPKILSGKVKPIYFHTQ

Estrogen receptor = biological target: T3, Estrogen receptor (Homo sapiens, UniProt P03372); assay: Displacement of [3H]estradiol from human estrogen receptor alpha
T3 sequence (P03372 whole entry): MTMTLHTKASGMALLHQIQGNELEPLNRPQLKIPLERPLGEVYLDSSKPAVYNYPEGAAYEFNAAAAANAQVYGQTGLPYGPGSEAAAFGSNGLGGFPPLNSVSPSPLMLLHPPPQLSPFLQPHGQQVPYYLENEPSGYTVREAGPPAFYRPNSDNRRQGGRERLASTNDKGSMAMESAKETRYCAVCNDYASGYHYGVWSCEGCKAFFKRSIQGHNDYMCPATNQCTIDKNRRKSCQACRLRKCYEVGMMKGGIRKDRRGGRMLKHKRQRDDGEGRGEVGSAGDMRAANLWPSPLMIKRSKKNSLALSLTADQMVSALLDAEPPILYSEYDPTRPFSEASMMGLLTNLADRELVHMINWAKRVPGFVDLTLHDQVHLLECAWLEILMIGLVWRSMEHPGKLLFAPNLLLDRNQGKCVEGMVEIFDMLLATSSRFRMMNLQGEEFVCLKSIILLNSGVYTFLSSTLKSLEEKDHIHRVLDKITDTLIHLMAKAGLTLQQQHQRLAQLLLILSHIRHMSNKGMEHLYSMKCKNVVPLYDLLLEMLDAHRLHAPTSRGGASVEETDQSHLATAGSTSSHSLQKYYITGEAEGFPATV
Outline: (§2)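 Human steroid receptor (PR, MR, AR, ERα) binding measured by radioligand displacement, with IC50s determined in duplicate. Values without a range come from a single experiment, and values with a range are geometric means of repeat experiments.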

Glucocorticoid receptor [16] = biological target: T1, Glucocorticoid receptor; assay: Displacement of [3H]dexamethasone from human Glucocorticoid receptor (GR); Value ranges from 2-2 nM
[17] = biological target: T4, Mineralocorticoid receptor (Homo sapiens, UniProt P08235); assay: Displacement of [3H]aldosterone from human Mineralocorticoid receptor; outline: as §2
T4 sequence (P08235 whole entry): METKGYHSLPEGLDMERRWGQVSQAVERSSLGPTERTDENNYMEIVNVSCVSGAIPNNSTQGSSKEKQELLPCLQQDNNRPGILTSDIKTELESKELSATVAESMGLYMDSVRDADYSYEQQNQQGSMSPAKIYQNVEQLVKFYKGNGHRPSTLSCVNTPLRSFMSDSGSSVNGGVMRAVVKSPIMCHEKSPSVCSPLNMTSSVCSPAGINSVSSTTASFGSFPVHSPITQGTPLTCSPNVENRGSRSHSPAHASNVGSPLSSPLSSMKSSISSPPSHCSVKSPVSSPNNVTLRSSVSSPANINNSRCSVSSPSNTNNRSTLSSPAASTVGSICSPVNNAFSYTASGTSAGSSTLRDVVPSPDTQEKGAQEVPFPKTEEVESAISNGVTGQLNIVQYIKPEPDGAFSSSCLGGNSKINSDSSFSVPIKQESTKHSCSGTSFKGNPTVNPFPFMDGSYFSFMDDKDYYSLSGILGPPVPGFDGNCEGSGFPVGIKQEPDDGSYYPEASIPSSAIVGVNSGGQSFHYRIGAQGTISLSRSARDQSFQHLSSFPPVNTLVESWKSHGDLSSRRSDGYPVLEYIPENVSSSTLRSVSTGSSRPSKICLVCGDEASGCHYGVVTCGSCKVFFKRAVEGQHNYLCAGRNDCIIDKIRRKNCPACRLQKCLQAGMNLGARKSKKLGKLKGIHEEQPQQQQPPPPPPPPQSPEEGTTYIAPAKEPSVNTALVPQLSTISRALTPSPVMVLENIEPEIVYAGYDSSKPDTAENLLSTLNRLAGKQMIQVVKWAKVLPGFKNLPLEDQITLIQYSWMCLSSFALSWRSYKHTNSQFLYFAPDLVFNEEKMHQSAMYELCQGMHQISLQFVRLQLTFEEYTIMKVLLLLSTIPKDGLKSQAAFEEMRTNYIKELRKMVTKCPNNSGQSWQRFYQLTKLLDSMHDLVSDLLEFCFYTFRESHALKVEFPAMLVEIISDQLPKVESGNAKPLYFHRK

Glucocorticoid receptor [18] = biological target: T1, Glucocorticoid receptor; assay: Displacement of [3H]dexamethasone from human Glucocorticoid receptor (GR); Value ranges from 379-840 nM; outline: as §1
Glucocorticoid receptor [19] = biological target: T1, Glucocorticoid receptor; assay: Displacement of [3H]dexamethasone from human Glucocorticoid receptor (GR); Value ranges from 215-217 nM; outline: as §1
Glucocorticoid receptor [20] = biological target: T1, Glucocorticoid receptor; assay: Displacement of [3H]dexamethasone from human Glucocorticoid receptor (GR); Value ranges from 3-3 nM
Glucocorticoid receptor [21] = biological target: T1, Glucocorticoid receptor; assay: Displacement of [3H]dexamethasone from human Glucocorticoid receptor (GR); Value ranges from 44-53 nM

SMILES: COc1cccc2c1-c1ccc(N)cc1C(c1ccccc1)O2 (stereo not drawn)
pIC50 (Glucocorticoid receptor [1]): 5.71
pIC50 (Glucocorticoid receptor [2]): 5.70

SMILES: CCOc1ccc(CC2Oc3cccc(OC)c3-c3ccc(NS(C)(=O)=O)cc32)cc1 (stereo not drawn)
pIC50 (Glucocorticoid receptor [3]): 6.26

SMILES: CCOC(=O)c1cccc(C2Oc3cccc(OC)c3-c3ccc(NS(C)(=O)=O)cc32)c1 (stereo not drawn)
pIC50 (Glucocorticoid receptor [2]): 6.53
pIC50 (Glucocorticoid receptor [4]): 7.51

SMILES: CS(=O)(=O)Nc1ccc2c(c1)C(c1ccccc1)Oc1cccc(-c3cccs3)c1-2 (stereo not drawn)
pIC50 (Glucocorticoid receptor [5]): 6.18

SMILES: COc1cccc2c1-c1ccc(NCc3ccccc3)cc1C(c1ccccc1)O2 (stereo not drawn)
pIC50 (Glucocorticoid receptor [2]): 6.40
pIC50 (Glucocorticoid receptor [9]): 6.04

SMILES: COc1cccc2c1-c1ccc(NS(=O)(=O)N(C)C)cc1C(c1ccccc1)O2 (stereo not drawn)
pIC50 (Glucocorticoid receptor [2]): 6.92
pIC50 (Glucocorticoid receptor [11]): 7.39

SMILES: COc1ccccc1C1Oc2cccc(OC)c2-c2ccc(NS(C)(=O)=O)cc21 (stereo not drawn)
pIC50 (Glucocorticoid receptor [13]): 6.09
pIC50 (Glucocorticoid receptor [2]): 6.18

SMILES: CCOC(=O)c1ccc(C2Oc3cccc(OC)c3-c3ccc(NS(C)(=O)=O)cc32)cc1 (stereo not drawn)
pIC50 (Glucocorticoid receptor [14]): 7.21
pIC50 (Glucocorticoid receptor [2]): 6.41

SMILES: CCNc1ccc2c(c1)C(c1ccccc1)Oc1cccc(OC)c1-2 (stereo not drawn)
pIC50 (Glucocorticoid receptor [18]): 6.25
pIC50 (Glucocorticoid receptor [2]): 6.42

SMILES: COc1cccc2c1-c1ccc(NS(C)(=O)=O)cc1C(c1cccc(O)c1)O2 (stereo not drawn)
pIC50 (Glucocorticoid receptor [19]): 6.67

SMILES: COc1cccc2c1-c1ccc(NS(C)(=O)=O)cc1C(c1cccc(Cl)c1)O2 (stereo not drawn)
pIC50 (Androgen receptor): < 5.00
pIC50 (Estrogen receptor): < 5.00
pIC50 (Glucocorticoid receptor [2]): 6.83
pIC50 (Glucocorticoid receptor [20]): 8.52
pIC50 [17]: 5.67

The next lines start with the values.

pIC50 (Glucocorticoid receptor [6]): 6.05
pIC50 (Glucocorticoid receptor [7]): 5.74
SMILES: CS(=O)(=O)Nc1ccc2c(c1)C(c1ccccc1)Oc1cccc(O)c1-2 (stereo not drawn)

pIC50 (Glucocorticoid receptor [8]): 8.00
pIC50 (Glucocorticoid receptor [2]): 6.89
SMILES: COc1cccc2c1-c1ccc(NS(C)(=O)=O)cc1C(c1ccc(Cl)cc1)O2 (stereo not drawn)

pIC50 (Glucocorticoid receptor [10]): 6.93
pIC50 (Glucocorticoid receptor [2]): 7.16
SMILES: COc1cccc2c1-c1ccc(NC(C)=O)cc1C(c1ccccc1)O2 (stereo not drawn)

pIC50 (Glucocorticoid receptor [12]): 6.74
SMILES: CS(=O)(=O)Nc1ccc2c(c1)C(c1ccccc1)Oc1cccc(CO)c1-2 (stereo not drawn)

pIC50 (Glucocorticoid receptor [15]): 5.98
pIC50 (Glucocorticoid receptor [2]): 6.68
SMILES: COc1cccc2c1-c1ccc(N(C)S(C)(=O)=O)cc1C(c1ccccc1)O2 (stereo not drawn)

pIC50 (Androgen receptor): 5.06
pIC50 (Estrogen receptor): < 5.00
pIC50 (Glucocorticoid receptor [2]): 7.24
pIC50 (Glucocorticoid receptor [16]): 8.70
pIC50 [17]: 6.79
SMILES: CS(=O)(=O)Nc1ccc2c(c1)C(c1ccccc1)Oc1cccc(OC(F)F)c1-2 (stereo not drawn)

pIC50 (Glucocorticoid receptor [21]): 7.32
pIC50 (Glucocorticoid receptor [2]): 6.36
SMILES: COc1cccc2c1-c1ccc(NS(C)(=O)=O)cc1C(c1cccc(Oc3ccccc3)c1)O2 (stereo not drawn)
